From the RNAGym collection of RNA variant scans (doi:10.1002/anie.201605470) come the findings set out here.

The labels stand for the following.
B1: Osa-1-4 twister ribozyme (parent)
chain: CCGCCUAACACUGCCAAUGCCGGUCCCAAGCCCGGAUAAAAGUGGAGGGGGCGG

In this data set the parent is B1. Description: self-cleavage, relative activity (ratio to wild type); higher = more cleavage; co-transcriptional. The procedure, abridged: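 For each read, cleavage status was taken from whether upstream sequence was present. The reads came from an Oryza sativa twister ribozyme of 54 nucleotides, whose DNA template was synthesised with 97 % wild-type base and 1 % of each other base at the 48 positions downstream of the cleavage site. The template was transcribed in vitro at 37 °C for 2 h with co-transcriptional self-cleavage, and the RNA was reverse-transcribed using a template-switching oligonucleotide, PCR-amplified and deep-sequenced. Relative activity is the fraction cleaved normalised to wild type.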
For G53C U18C, the self-cleavage was determined as 0.1.

Regarding G53C U18G, the self-cleavage came to 0.14.

As for G53C U18A, the self-cleavage was 0.09.

As for G53U U43C, the self-cleavage was found to be 0.15.

Regarding G53U U43G, the self-cleavage stood at 0.13.

Turning to G53U U43A, the self-cleavage worked out at 0.2.

As to C52U, the self-cleavage turned out to be 1.03.

With C52G G53U, the self-cleavage was found to be 0.44.

Turning to C52G G53C, the self-cleavage was determined as 0.24.

In the case of C52G G53A, the self-cleavage stood at 0.57.

C52U G45C: the self-cleavage turned out to be 0.07.

With C52U G45A, the self-cleavage turned out to be 0.54.

Turning to C52U G45U, the self-cleavage came out at 0.17.

In the case of C52G U43G, the self-cleavage turned out to be 0.65.

With C52G U43C, the self-cleavage was determined as 0.55.

On to C52G U43A, for which the self-cleavage came out at 0.9.

Take C52U G49A: the self-cleavage was 0.21.

For C52U G49U, the self-cleavage was determined as 0.15.

Turning to C52U G49C, the self-cleavage is 0.07.

Turning to G54A U12A, the self-cleavage turned out to be 0.48.

With G54A U12C, the self-cleavage was 0.56.

For G54A U12G, the self-cleavage was determined as 0.28.

In the case of G53U U18A, the self-cleavage stood at 0.41.

Consider G53U U18C, for which the self-cleavage was 0.3.

Take G53U U18G: the self-cleavage was determined as 0.39.

In the case of C52U G47A, the self-cleavage came to 0.45.

For the variant C52U G47U, the self-cleavage is 0.4.

Consider C52U G47C, for which the self-cleavage was found to be 0.12.

Regarding G54A U18G, the self-cleavage came out at 0.71.

As to G54A U18C, the self-cleavage was 0.93.

Consider G54A U18A, for which the self-cleavage turned out to be 0.88.

Consider C52U G13C, for which the self-cleavage came out at 0.01.

For the variant C52U G13A, the self-cleavage is 0.14.

As for C52U G13U, the self-cleavage was found to be 0.05.

Turning to C52U G30U, the self-cleavage amounted to 0.04.

As for C52U G30A, the self-cleavage was 0.04.

Turning to C52U G30C, the self-cleavage worked out at 0.04.

On to C52U G44A, for which the self-cleavage was determined as 1.

For the variant C52U G44C, the self-cleavage was 1.05.

With C52U G44U, the self-cleavage was found to be 1.02.

In the case of C52G U37A, the self-cleavage amounted to 0.81.

Regarding C52G U37C, the self-cleavage came out at 1.05.

As for C52G U37G, the self-cleavage came out at 1.02.

On to G53C U12C, for which the self-cleavage worked out at 0.05.

On to G53C U12G, for which the self-cleavage was 0.04.

On to G53C U12A, for which the self-cleavage came out at 0.07.

With G54A U37C, the self-cleavage is 0.98.

Regarding G54A U37A, the self-cleavage turned out to be 0.73.

With G54A U37G, the self-cleavage was found to be 1.

Turning to C52U U43C, the self-cleavage was determined as 0.62.

With C52U U43G, the self-cleavage stood at 0.88.

In the case of C52U U43A, the self-cleavage amounted to 1.

Regarding G53A G54C, the self-cleavage was 0.66.

Regarding G53A G54U, the self-cleavage turned out to be 0.79.

As to G53A G54A, the self-cleavage came out at 0.62.

On to G53U U24G, for which the self-cleavage came to 0.03.

Turning to G53U U24A, the self-cleavage is 0.06.

G53U U24C: the self-cleavage came out at 0.06.

For the variant G53U U37G, the self-cleavage came to 0.61.

For the variant G53U U37C, the self-cleavage was found to be 0.55.

In the case of G53U U37A, the self-cleavage worked out at 0.32.

As for G54A U43A, the self-cleavage was 0.84.

Regarding G54A U43G, the self-cleavage came out at 0.69.

For G54A U43C, the self-cleavage turned out to be 0.58.

Turning to C52U G34U, the self-cleavage was 0.85.

Take C52U G34C: the self-cleavage amounted to 0.65.

Consider C52U G34A, for which the self-cleavage came to 0.93.

Turning to C52G G54A, the self-cleavage turned out to be 0.81.

For the variant C52G G54U, the self-cleavage turned out to be 0.97.

Take C52G G54C: the self-cleavage was found to be 0.91.

On to G53A U37G, for which the self-cleavage amounted to 0.97.

Regarding G53A U37C, the self-cleavage is 0.97.

With G53A U37A, the self-cleavage stood at 0.57.

With C52G U24C, the self-cleavage came to 0.22.

With C52G U24G, the self-cleavage came out at 0.06.

C52G U24A: the self-cleavage came to 0.23.

Take C52U G22C: the self-cleavage was found to be 0.17.

Take C52U G22A: the self-cleavage came to 0.91.

As for C52U G22U, the self-cleavage was 0.88.

Regarding C52U G54U, the self-cleavage came out at 1.03.

For the variant C52U G54C, the self-cleavage came out at 0.94.

As for C52U G54A, the self-cleavage is 0.98.

Regarding C52U G42U, the self-cleavage was found to be 0.13.

C52U G42C: the self-cleavage turned out to be 0.39.

In the case of C52U G42A, the self-cleavage was determined as 0.91.

For the variant G53A U43G, the self-cleavage amounted to 0.37.

As for G53A U43A, the self-cleavage stood at 0.64.

For the variant G53A U43C, the self-cleavage came to 0.43.

As to G54A U24G, the self-cleavage was found to be 0.03.

With G54A U24A, the self-cleavage amounted to 0.13.

Take G54A U24C: the self-cleavage was determined as 0.13.

C52U G50A: the self-cleavage came out at 0.97.

As for C52U G50U, the self-cleavage stood at 0.98.

On to C52U G50C, for which the self-cleavage came out at 0.57.

As to C52U U12C, the self-cleavage is 0.65.

With C52U U12A, the self-cleavage is 0.99.

Take C52U U12G: the self-cleavage was determined as 0.78.

C52U G35C: the self-cleavage stood at 0.63.

Take C52U G35U: the self-cleavage is 0.99.

With C52U G35A, the self-cleavage is 0.96.

On to C52G U18C, for which the self-cleavage is 0.93.

For C52G U18G, the self-cleavage was determined as 0.86.

In the case of C52G U18A, the self-cleavage is 0.91.

As for C52U U24C, the self-cleavage is 0.56.

Take C52U U24A: the self-cleavage amounted to 0.33.

As to C52U U24G, the self-cleavage worked out at 0.03.

Consider G53C, for which the self-cleavage stood at 0.13.

G53U: the self-cleavage worked out at 0.56.

Regarding G53A, the self-cleavage is 0.93.

Turning to G53C U43A, the self-cleavage came to 0.08.

In the case of G53C U43G, the self-cleavage came to 0.07.

As to G53C U43C, the self-cleavage was determined as 0.07.

Regarding G54C U12A, the self-cleavage was found to be 0.43.

On to G54C, for which the self-cleavage amounted to 1.

For the variant G54A, the self-cleavage amounted to 1.

Take G53A U24A: the self-cleavage came out at 0.09.

Consider G53A U24C, for which the self-cleavage is 0.08.

Turning to G53A U24G, the self-cleavage came to 0.03.

With C52U G23A, the self-cleavage amounted to 0.68.

As for C52U G23U, the self-cleavage stood at 0.25.

With C52U G23C, the self-cleavage came out at 0.06.

Consider C52U G53U, for which the self-cleavage worked out at 0.9.

Turning to C52U G53C, the self-cleavage was determined as 0.17.

As to C52U G53A, the self-cleavage came out at 1.

Consider G53U G54A, for which the self-cleavage was found to be 0.25.

In the case of G53U G54U, the self-cleavage was found to be 0.46.

Turning to G53U G54C, the self-cleavage came out at 0.14.

Turning to C52U C9U, the self-cleavage came to 0.87.

As to C52U C9G, the self-cleavage came to 0.95.

As for C52U C9A, the self-cleavage was 0.62.

For C52U U18A, the self-cleavage was found to be 0.97.

Take C52U U18G: the self-cleavage turned out to be 0.86.

With C52U U18C, the self-cleavage was determined as 1.

As for G53C G54A, the self-cleavage amounted to 0.1.

On to G53C G54C, for which the self-cleavage was 0.08.

On to G53C G54U, for which the self-cleavage came out at 0.25.

For C52U U37G, the self-cleavage came to 1.06.

C52U U37C: the self-cleavage came out at 1.07.

In the case of C52U U37A, the self-cleavage stood at 0.84.

Take C52U G19C: the self-cleavage is 0.18.

For C52U G19A, the self-cleavage turned out to be 0.93.

Consider C52U G19U, for which the self-cleavage came to 0.48.

As to G53C U37A, the self-cleavage was determined as 0.06.

For G53C U37C, the self-cleavage amounted to 0.11.

G53C U37G: the self-cleavage was found to be 0.15.

Turning to G53A U12G, the self-cleavage is 0.18.

Regarding G53A U12C, the self-cleavage is 0.37.

For the variant G53A U12A, the self-cleavage is 0.28.

On to C52G G51U, for which the self-cleavage was determined as 0.48.

Regarding C52G U12G, the self-cleavage amounted to 0.32.

Consider C52G U12C, for which the self-cleavage came to 0.58.

With C52G U12A, the self-cleavage was determined as 0.85.

With G53U U12G, the self-cleavage came out at 0.07.

Turning to G53U U12C, the self-cleavage was determined as 0.13.

In the case of G53U U12A, the self-cleavage was 0.12.

Regarding C52U G51U, the self-cleavage amounted to 0.54.

Take C52U G51C: the self-cleavage was 0.13.

Consider C52U G51A, for which the self-cleavage is 0.88.

In the case of G53A U18G, the self-cleavage worked out at 0.65.

Consider G53A U18A, for which the self-cleavage stood at 0.8.

Regarding G53A U18C, the self-cleavage was found to be 0.83.

Regarding G53C U24C, the self-cleavage was determined as 0.03.

On to G53C U24G, for which the self-cleavage is 0.01.

As for G53C U24A, the self-cleavage was 0.04.

For the variant C52U G48C, the self-cleavage amounted to 0.11.

On to C52U G48U, for which the self-cleavage turned out to be 0.11.

Take C52U G48A: the self-cleavage worked out at 0.15.
